Key:
Mus musculus [1] = experiment: In vitro effect on CF1 male mouse on Lipid content after 16 days at a dose of 60 (mg/kg)/day; type: functional
Mus musculus [2] = organism: Mus musculus; experiment: In vitro effect on CF1 male mouse on Mitochondrial citrate exchange; type: functional
In short: (§1)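 In vitro test on 10% CF₁ male mouse liver homogenate (0.25 M sucrose, 0.001 M EDTA) with 2.5 μmol test drug. Assays: acetyl-CoA synthetase and citrate lyase as hydroxamate at 540 nm, 30 min, 37 °C; citrate exchange from [¹⁴C]citrate-loaded mitochondria after 10 min with drug; side-chain oxidation by ¹⁴CO₂ from [26-¹⁴C]cholesterol, 18 h, 37 °C; acetyl-CoA carboxylase by [¹⁴C]bicarbonate fixation after 30 min polymerization then 30 min at 37 °C.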

Mus musculus [3] = experiment: In vitro effect on CF1 male mouse on phosphatidate phosphohydrolase after 16 days at a dose of 40 (mg/kg)/day; type: functional
In short: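 CF1 male mice dosed ip daily for 16 days, drug suspended in 1% carboxymethylcellulose; liver taken as 10% homogenate in 0.25 M sucrose + 0.001 M EDTA. Phosphatidate phosphohydrolase measured as inorganic phosphate released from phosphatidic acid after 30 min, developed with ascorbic acid/ammonium molybdate, read at 820 nm. Expressed as % of 1% CMC vehicle control; N = 6.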

Mus musculus [4] = experiment: Effect on neutral lipids from CF1 male mice after 16 days at a dose of 20 (mg/kg/day); type: functional
In short: (§2)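 Dosing was ip in CF₁ male mice (~25 g) for 16 days, with compound suspended in 1% carboxymethylcellulose. Liver was then taken and homogenised to 10% in 0.25 M sucrose with 0.001 M EDTA. Lipid was extracted from a 2 mL aliquot by the Folch and Bligh–Dyer methods and total mg of lipid was weighed. Cholesterol (Liebermann–Burchard), triglycerides (kit), neutral lipids and phospholipids were then measured; N = 6; reported as % of vehicle control.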

Mus musculus [5] = experiment: Effect on triglycerides from CF1 male mice after 16 days at a dose of 40 (mg/kg/day); type: functional; in short: as §2
Mus musculus [6] = experiment: Effect on triglycerides from CF1 male mice after 16 days at a dose of 60 (mg/kg/day); type: functional; in short: as §2
Mus musculus [7] = experiment: Effect on Serum cholesterol levels on CF1 male mice at a dose of 20 (mg/kg)/day after 16 days; type: functional
In short: (§3)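 CF1 male mice (~25 g), drug suspended in 1% carboxymethylcellulose in water, given ip daily for 16 days; n = 6; vehicle control. Tail-vein blood on days 9 and 16, serum cholesterol by modified Liebermann–Burchard reaction; day-14 serum triglyceride by commercial kit; expressed as % control.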

Mus musculus [8] = experiment: Effect on Serum cholesterol levels on Hyperlipidemic induced mice After 14 days dosing.; type: functional
In short: (§4)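 Mice fed atherogenic diet for 2 weeks to raise serum lipids, then given drug at 20 (mg/kg)/day ip for a further 2 weeks; serum cholesterol and triglyceride measured after the diet and after 14 days dosing; n = 6; compared with 1% CMC and diet-only controls; % control.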

Mus musculus [9] = experiment: Effect on Serum triglceride levels on CF1 male mice at a dose of 100 (mg/kg)/day after 14 days; type: functional; in short: as §3
Mus musculus [10] = experiment: Effect on Serum triglceride levels on Hyperlipidemic induced mice After 14 days dosing.; type: functional; in short: as §4
Mus musculus [11] = experiment: Effect on cholesterol from CF1 male mice after 16 days at a dose of 10 (mg/kg/day); type: functional
In short: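 CF1 male mice dosed ip for 16 days at 10–60 (mg/kg)/day; liver taken and 10% homogenate made in 0.25 M sucrose + 0.001 M EDTA; aliquot extracted by Folch and Bligh–Dyer methods, mg lipid weighed, cholesterol measured by Liebermann–Burchard method; n = 6; % of 1% CMC control.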

Mus musculus [12] = experiment: In vitro effect on CF1 male mouse onAc-CoA carboxylase after 16 days at a dose of 20 (mg/kg)/day; type: functional; conditions: in the assay text read “In vivo” for “In vitro”
In short: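 Mice (CF1 males) given agent ip daily for 16 days in 1% carboxymethylcellulose; liver 10% homogenate in 0.25 M sucrose + 0.001 M EDTA. Acetyl-CoA carboxylase first polymerized 30 min at 37 °C, then incubated 30 min at 37 °C with sodium [14C]bicarbonate (41.0 mCi/mmol); incorporated label counted. Activity as % of vehicle control; N = 6.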

Mus musculus [13] = organism: Mus musculus; experiment: In vitro effect on CF1 male mouse on Cholesterol side- chain oxidation; type: functional; in short: as §1
Mus musculus [14] = organism: Mus musculus; experiment: In vitro effect on CF1 male mouse on Fatty acid synthetase; type: functional
Mus musculus [15] = experiment: In vitro effect on CF1 male mouse on Fatty acid synthetase after 16 days at a dose of 10 (mg/kg)/day; type: functional
In short: (§5)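 In vivo enzyme study. CF₁ male mice were dosed ip for 16 days in 1% CMC, and liver was homogenised to 10% in 0.25 M sucrose with 0.001 M EDTA. Enzymes assayed: acetyl-CoA synthetase as hydroxamate at 540 nm after 30 min at 37 °C; HMG CoA reductase with [1-¹⁴C]acetate in 9000g supernatant for 60 min at 37 °C; fatty acid synthetase with [2-¹⁴C]malonyl-CoA; acyltransferase with [³H]glycerol 3-phosphate and microsomes for 10 min; phosphatidate phosphohydrolase as released phosphate at 820 nm after 30 min. N = 6; reported as % control.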

Mus musculus [16] = experiment: In vitro effect on CF1 male mouse on HMGCoA reductase after 16 days at a dose of 40 (mg/kg)/day; type: functional; in short: as §5
Mus musculus [17] = experiment: In vitro effect on CF1 male mouse on HMGCoA reductase after 16 days at a dose of 60 (mg/kg)/day; type: functional; in short: as §5
Mus musculus [18] = organism: Mus musculus; experiment: In vitro effect on CF1 male mouse on Ac-CoA carboxylase; type: functional; in short: as §1
Mus musculus [19] = organism: Mus musculus; experiment: In vitro effect on CF1 male mouse on Ac-CoA synthetase; type: functional; in short: as §1
Rattus norvegicus [20] = experiment: Effect on low density cholesterol Holtzman rats after 14 days administration; type: functional
In short: (§6)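 Holtzman male rats (~400 g) given drug at 20 (mg/kg)/day for 14 days; on day 14 blood taken from the abdominal aorta and serum separated by centrifugation at 3500 rpm; lipid and protein content of the lipoprotein fractions measured.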

Rattus norvegicus [21] = experiment: Effect on neutral lipids Holtzman rats after 14 days administration; type: functional
Rattus norvegicus [22] = experiment: Effect on very low density cholesterol Holtzman rats after 14 days administration; type: functional
In short: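 Holtzman male rats (~400 g) received drug at 20 (mg/kg)/day for 14 days. On day 14, blood was collected from the abdominal aorta and serum was separated by centrifugation at 3500 rpm. Lipid content of the lipoprotein fractions was then determined.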

Rattus norvegicus [23] = experiment: Effect on Serum cholesterol levels on Holtzman rats at a dose of 30 (mg/kg)/day after 16 days; type: functional
In short: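 Holtzman male rats (~200 g) dosed orally by intubation needle daily for 16 days, drug suspended in 1% carboxymethylcellulose; n = 6; vehicle control. Tail-vein serum cholesterol on days 9 and 16 by modified Liebermann–Burchard reaction; day-14 serum triglyceride by commercial kit; % control.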

Rattus norvegicus [24] = experiment: Effect on cholesterol chylomicrons Holtzman rats after 14 days administration; type: functional; in short: as §6
Mus musculus [25] = experiment: Effect on Serum cholesterol levels on CF1 male mice at a dose of 100 (mg/kg)/day after 16 days; type: functional; in short: as §3
Mus musculus [26] = experiment: In vivo effect on CF1 male mouse on Lipid content after 16 days at a dose of 10 (mg/kg)/day
Mus musculus [27] = experiment: In vivo effect on CF1 male mouse on Lipid content after 16 days at a dose of 40 (mg/kg)/day

CC(=O)c1ccccc1N1C(=O)c2ccccc2C1=O gave a Control (Mus musculus [1]) of 80%, a Control (Mus musculus [2]) of 76% and a Control (Mus musculus [3]) of 54%. For the same molecule, the Control (Mus musculus [4]) was 65%, the Control (Mus musculus [5]) was 91% and the Control (Mus musculus [6]) was 100%. For the same molecule, the “Serum cholesterol (% of control)” value (Mus musculus [7]) was 43%, the Control (Mus musculus [8]) was 118% and the Control (Mus musculus [9]) was 59%. For the same molecule, the Control (Mus musculus [10]) was 86%, the Control (Mus musculus [11]) was 73% and the Control (Mus musculus [12]) was 41%. For the same molecule, the Control (Mus musculus [13]) was 27%, the Control (Mus musculus [14]) was 107% and the Control (Mus musculus [15]) was 106%. The Control (Mus musculus [16]) was 84%, the Control (Mus musculus [17]) was 94% and the Control (Mus musculus [18]) was 35%. The Control (Mus musculus [19]) was 63%, the Control (Rattus norvegicus [20]) was 57% and the Control (Rattus norvegicus [21]) was 55%. The Control (Rattus norvegicus [22]) was 85%, the Control (Rattus norvegicus [23]) was 64% and the Control (Rattus norvegicus [24]) was 64%. It also gave a Control (Mus musculus [25]) of 26%, a Control (Mus musculus [26]) of 84% and a Control (Mus musculus [27]) of 80%.

From ChEMBL document CHEMBL1122328, “Hypolipidemic activity of phthalimide derivatives. 2. N-phenylphthalimide and derivatives” (1983)
